Data set [1] concerns Tritrichomonas foetus. Briefly: In vitro protozoal parasite susceptibility assay. Type of data set: cell-based. Conditions: Tritrichomonas foetus, 24 h, read-out: Average % inhibition at 50 μM (Tritrichomonas foetus). In short, it runs like this:
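T. foetus strain D1 was screened in TYM Diamond's medium. Test compound was dissolved in DMSO and diluted into the medium. After 24 h exposure, parasites were counted with a hemacytometer.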

The nature of data set [2]: In vitro cytotoxic studies. The class given is cell-based, human. Conditions: human, PC-3 prostate cancer cells. In short, it runs like this:
(§1)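 PC-3 cells grown in DMEM with 10% FBS and plated in 96-well format. They were exposed to test compound over 20 μM–0.001 μM for 72 h. MTT was then added (stock 5 mg/ml in PBS) for 4 h. Plates were spun, supernatant removed and formazan dissolved in DMSO with 30 min shaking. A550 was read and percentage inhibition calculated.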

The test system of data set [3] is human prostate (PC-3) cancer cell line. The data set can be described thus: In vitro cytotoxic studies. The class given is cell-based. Particulars: PC-3 cells; tested at 0.2, 2.0 and 20 μM. The gist of the method:
as §1

Experimental findings from PMC7115568 (European Journal of Medicinal Chemistry, 2014) are described below.

The structures appear in SMILES notation. “Also recorded” adds a separate entry of the source.

Turning to `Cc1ccc2c(c1)C(=O)C(=O)N2CC#CCN1CCN(c2ccnc3cc(Cl)ccc23)CC1` [Compound 7d, 1-{4-[4-(7-Chloro-quinolin-4-yl)-piperazin-1-yl]-but-2-ynyl}-5-methyl-1H-indole-2,3-dione], the inhibition at 50 µM in data set [1] was determined as 59.1%. In data set [2], the cytotoxicity at 72 h, 0.2 µM turned out to be 1.3%; the cytotoxicity at 72 h, 2 µM was 8.1%; the cytotoxicity at 72 h, 20 µM amounted to 8.2%. Moreover, the “Cytotoxicity against PC-3 cell line (in words)” value in data set [3] was “no cytotoxicity; also recorded: minimal toxicity”.

Consider `O=C1C(=O)N(CC#CCN2CCN(c3ccnc4cc(Cl)ccc34)CC2)c2ccc(Cl)cc21` [Compound 7c, 5-Chloro-1-{4-[4-(7-chloro-quinolin-4-yl)-piperazin-1-yl]-but-2-ynyl}-1H-indole-2,3-dione], for which, in data set [1], the inhibition at 50 µM was found to be 100%. In data set [2], this molecule came in with a cytotoxicity at 72 h, 0.2 µM of 6.1%; a cytotoxicity at 72 h, 2 µM of 1.2%; a cytotoxicity at 72 h, 20 µM of 1.4%. Further, the “Cytotoxicity against PC-3 cell line (in words)” value in data set [3] was “no cytotoxicity; also recorded: minimal toxicity”.
